Test results: ChEMBL document CHEMBL1137020, “Role of the rapA gene in controlling antibiotic resistance of Escherichia coli biofilms” (2007)
Converted amounts (≈) assume the structure as drawn. The source made the active and inactive calls.

Assays:
Escherichia coli [1] = test: Antimicrobial activity against Escherichia coli isolate AMG1 24 hrs biofilms after 24 hrs relative to control; format: functional
Summary of the method: (§1)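 Microtiter plate biofilms grown 24 h, then exposed 24 h to a range of norfloxacin concentrations. Survival counted as CFU and expressed as percent of 10^8 CFU/ml for each strain.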

Escherichia coli [2] = test: Antimicrobial activity against Escherichia coli isolate AMG1 24 hrs biofilms at 0.03 ug/ml to 0.12 ug/ml after 24 hrs by microtiter plate count method; format: functional, organism-based; summary of the method: as §1
Escherichia coli [3] = test: Antimicrobial activity against wild type Escherichia coli K-12 flow cell-generated 24 hrs biofilms at 350 ug/ml after 1 hr using BacLight staining by CSLM; format: functional
Summary of the method: (§2)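 Penicillin G 350 μg/ml was given in flowing medium for 1 h, with controls kept on antibiotic-free flow. LIVE/DEAD BacLight was stopped in place for 5 min and then rinsed. CSLM green/(red+green) integrated intensity, thresholded, gave percent survival versus untreated controls.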

Escherichia coli [4] = test: Antimicrobial activity against tetracycline-resistant Escherichia coli U1 rapA mutant nylon membrane cultivated 24 hrs biofilms at 350 ug/ml after 1 hr; format: functional
Summary of the method: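 Nylon membranes (1×1 cm) in LB inoculated at OD600 0.1 and grown 24 h at 37°C. Medium replaced with LB ± penicillin G 350 μg/ml for 1 h. Membranes rinsed and vortexed 2 min in M9 salts, then diluted and plated in quadruplicate on LB agar for CFU.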

Escherichia coli [5] = test: Antimicrobial activity against tetracycline-resistant Escherichia coli U1 rapA mutant flow cell-generated 24 hrs biofilms using BacLight staining by CSLM; format: functional, organism-based
Summary of the method: (§3)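 Biofilms grown 24 h in Plexiglas flow cells on M9-Casamino Acid medium under flow. Penicillin G 350 μg/ml in flowing medium for 1 h; controls kept on medium alone. LIVE/DEAD BacLight (Syto9/propidium iodide) injected, flow halted 5 min, then rinsed. CSLM images thresholded. Survival taken as green/(red+green) fluorescence relative to untreated controls.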

Escherichia coli [6] = test: Antimicrobial activity against wild type Escherichia coli isolate AMG1 grown as biofilms after 24 hrs by spectrophotometric method; format: functional; conditions: AMG1, 24 h
Summary of the method: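 Triplicate microtiter wells held 100 and 200 μl LB, inoculated at OD600 0.06 and grown 24 h at 37°C without shaking. Liquid was replaced with LB containing penicillin G at 0–250 μg/ml, and growth was read by plate reader 24 h later. The biofilm contribution came from an equation correlating the two volumes' OD. MICadh is the concentration giving 50% growth reduction versus unexposed control.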

Escherichia coli [7] = test: Antimicrobial activity against tetracycline-resistant Escherichia coli U1 rapA mutant grown as planktonic cells after 24 hrs by spectrophotometric method; format: functional; conditions: U1, 24 h
Summary of the method: (§4)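 Wells with 100 and 200 μl LB inoculated to OD600 0.06 and grown 24 h at 37°C without shaking. Medium then replaced with LB containing penicillin G (0–250 μg/ml) for 24 h, and growth read by OD. MIC for planktonic cells and MICadh for biofilm taken as the concentration giving 50% growth reduction versus unexposed control. Biofilm contribution derived from the 100/200 μl OD relation.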

Escherichia coli [8] = test: Antimicrobial activity against tetracycline-resistant Escherichia coli U1 rapA mutant grown as biofilms after 24 hrs by spectrophotometric method; format: functional; conditions: U1, 24 h; summary of the method: as §4
Escherichia coli [9] = test: Antimicrobial activity against wild type Escherichia coli isolate AMG1 grown as planktonic cells after 24 hrs by spectrophotometric method; format: functional; conditions: AMG1, 24 h; summary of the method: as §4
Escherichia coli [10] = test: Antimicrobial activity against kanamycin-resistant Escherichia coli K-12 M1 W3110 deltarapA mutant flow cell-generated 24 hrs biofilms at 350 ug/ml after 1 hr using BacLight staining by CSLM; format: functional; summary of the method: as §3
Escherichia coli [11] = test: Antimicrobial activity against kanamycin-resistant Escherichia coli K-12 M1 W3110 deltarapA mutant 24 hrs biolflim at 350 ug/ml after 1 hr by microtiter plate count method; format: functional, organism-based
Summary of the method: (§5)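 Biofilms grown 24 h in microtiter plate wells, then exposed to penicillin G at 350 μg/ml for 1 h. Viability by plate count (CFU) against untreated controls. At least three independent determinations, mean ±1 SD. Strain differences tested by Student's two-tailed t test.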

Escherichia coli [12] = test: Antimicrobial activity against Escherichia coli isolate AMG1 24 hrs biofilms at 350 ug/ml after 1 hr by microtiter plate count method; format: functional
Summary of the method: (§6)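 Biofilms were grown 24 h in microtiter plate wells and exposed to penicillin G at 350 μg/ml for 1 h. Viability was counted by CFU plating and compared with untreated control biofilms grown identically. Values are averages of at least three independent determinations ±1 standard deviation. Strain differences were tested by two-tailed Student's t test.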

Escherichia coli [13] = test: Antimicrobial activity against Escherichia coli AMG1 isolate 24 hrs flow cell-generated biofilms using BacLight staining by CSLM; format: functional, organism-based; summary of the method: as §2
Escherichia coli [14] = test: Antimicrobial activity against tetracycline-resistant Escherichia coli U1 rapA mutant 24 hrs biofilms assessed as viability at 350 ug/ml after 1 hr by microtiter plate count method; format: functional; summary of the method: as §5
Escherichia coli [15] = test: Antimicrobial activity against kanamycin-resistant Escherichia coli U6 deltayhcQ mutant 24 hrs biofilms at 350 ug/ml after 1 hr by microtiter plate count method; format: functional; summary of the method: as §5
Escherichia coli [16] = test: Antimicrobial activity against wild type Escherichia coli K-12 24 hrs biolflim at 350 ug/ml after 1 hr by microtiter plate count method; format: functional, organism-based; summary of the method: as §6
Escherichia coli [17] = test: Antimicrobial activity against kanamycin-resistant Escherichia coli K-12 M2 W3110 deltayhcQ mutant 24 hrs biolflim at 350 ug/ml after 1 hr using BacLight staining; format: functional; summary of the method: as §3

O=C(N[C@H](CO)[C@H](O)c1ccc([N+](=O)[O-])cc1)C(Cl)Cl [CHLORAMPHENICOL]
Activity (Escherichia coli [1]): 40%

CCn1cc(C(=O)O)c(=O)c2cc(F)c(N3CCNCC3)cc21
Activity (Escherichia coli [2]): Active

CC1(C)S[C@@H]2[C@H](NC(=O)Cc3ccccc3)C(=O)N2[C@H]1C(=O)O [PENICILLIN G]
Activity (Escherichia coli [3]): 22% | Activity (Escherichia coli [4]): 30% | Activity (Escherichia coli [5]): Active | MIC (Escherichia coli [6]): 250 µg/mL (≈ 748 µM) | MIC (Escherichia coli [7]): 50 µg/mL (≈ 150 µM) | MIC (Escherichia coli [8]): 125 µg/mL (≈ 374 µM) | MIC (Escherichia coli [9]): 50 µg/mL (≈ 150 µM) | Activity (Escherichia coli [10]): 71% | Activity (Escherichia coli [11]): Active | Activity (Escherichia coli [12]): 35% | Activity (Escherichia coli [13]): inactive | Activity (Escherichia coli [14]): 71% | Activity (Escherichia coli [15]): 55% | Activity (Escherichia coli [16]): Active | Activity (Escherichia coli [17]): 31%

GENTAMICIN
Activity (Escherichia coli [1]): 40%
